This is a sample that favours compounds with a hit; in the whole collection about 2.5% have one here.
PfGluPho inh: PfG6PD (Plasmodium falciparum) enzyme inhibition; AID 504690; 0.78% of 350,000 active; PfGluPho enzyme, NADPH resazurin-diaphorase fluorescence; inhibition, % at 20 µM;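 active means inhibition reaching at least a set limit at 20 µM in the primary screen, cut at about 59% in these data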;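 further: 0% = DMSO wells with substrate and 100% = DMSO wells lacking glucose-6-phosphate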
Tb hexokinase: blocks Trypanosoma brucei hexokinase 1 activity | recombinant TbHK1, G6PDH-coupled NADH A340 | inhibition, % at 10 µM | 0.11% of 220,000 active;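 active means inhibition of 50% or more in the single-dose primary screen; inactive means inhibition below 50%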
HKDC1 inh: HKDC1 (human) hexokinase inhibition; Q2TB90; recombinant HKDC1, G6PDH/diaphorase resazurin coupled fluorescence; inhibition, % at 20 µM; 0.16% of 340,000 active;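 active means inhibition above about 35% when tested at 20 µM, limit read from the data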;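 further: plate controls were DMSO wells with enzyme for no effect and DMSO wells lacking enzyme for full effect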
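Test system: HK5 enzyme. Quantity: 5 µg/mL HK5 final. Reagent: glucose and ATP substrates. Schedule: 90 min reaction incubation at room temperature, dark. Technique: resazurin-to-resorufin fluorescence via G6PDH and diaphorase coupling, 525/613 nm. Control set: DMSO wells with and without enzyme mix.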
EP2 mod: EP2 receptor (human) modulation | induction, % at 25 µM | 0.83% of 260,000 active | AID 940 | P43116 | EP2-expressing cells, cAMP HTRF FRET, PGE2 co-stimulation;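 active means compounds whose cAMP rise, as percent of the full-agonist control response, exceeds 60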;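 further: rat C6 glioma line stably carrying human EP2 under a CMV promoter; the protocol text gives 20 µM as final concentration; 100% = response of wells given 1 µM PGE2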
Target sequence (P43116 whole entry, looked up): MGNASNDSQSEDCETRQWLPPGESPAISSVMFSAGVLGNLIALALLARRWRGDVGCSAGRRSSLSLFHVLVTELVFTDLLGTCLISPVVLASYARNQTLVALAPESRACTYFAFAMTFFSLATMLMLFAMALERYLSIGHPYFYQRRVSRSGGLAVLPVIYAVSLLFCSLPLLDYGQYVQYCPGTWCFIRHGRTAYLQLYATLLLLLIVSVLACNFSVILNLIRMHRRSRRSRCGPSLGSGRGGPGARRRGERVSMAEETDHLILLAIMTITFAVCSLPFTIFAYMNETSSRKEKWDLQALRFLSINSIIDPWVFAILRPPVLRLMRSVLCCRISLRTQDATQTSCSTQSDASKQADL
EP2 antag: EP2 receptor (human) inhibition. C6 glioma cells expressing human EP2, cAMP TR-FRET; cells stimulated with saturating PGE2. 0.52% of 260,000 active. inhibition, % at 25 µM. P43116;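 active means percent inhibition above 40 after rounding to a whole number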;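 further: rat C6 glioma host cells with rolipram phosphodiesterase inhibitor present; the protocol text gives 20 µM as final concentration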
PHOSPHO1 inh: blocks human PHOSPHO1 phosphatase activity; 1.1% of 290,000 active; inhibition, % at 13.3 µM; recombinant PHOSPHO1, absorbance phosphatase assay; in the data active means inhibition above about 60%
Target sequence (Q8TCT1 whole entry, looked up): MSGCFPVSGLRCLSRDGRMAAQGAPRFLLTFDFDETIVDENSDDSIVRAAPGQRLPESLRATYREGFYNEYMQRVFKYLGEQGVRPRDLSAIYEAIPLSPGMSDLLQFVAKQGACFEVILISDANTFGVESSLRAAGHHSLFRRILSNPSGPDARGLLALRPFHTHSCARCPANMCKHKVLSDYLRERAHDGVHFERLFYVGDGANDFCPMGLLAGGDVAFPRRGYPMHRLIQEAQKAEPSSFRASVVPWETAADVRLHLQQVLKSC
PfGluPho conf: confirmation of Plasmodium falciparum G6PD inhibitors. shares compounds with PfGluPho inh. recombinant PfGluPho, NADPH-diaphorase-resazurin fluorescence. inhibition, % at 20 µM. 34% of 2,400 active;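 active means inhibition of at least 50% at 20 µM in any single replicate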;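 further: 0% = DMSO with substrate and 100% = DMSO lacking glucose-6-phosphate substrate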
Diaph ctr 10uM: inhibits diaphorase or oxidizes, flagging false PfG6PD hits; shares compounds with PfGluPho inh; diaphorase-coupled resazurin reduction, fluorescence, NADPH 10 uM; inhibition, % at 20 µM; 39% of 820 active;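 active means average inhibition reaching 50% or more with the compound at 20 µM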;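 further: resorufin red fluorescence formed as diaphorase reduces resazurin using NADPH; 0% = DMSO with enzyme and 100% = DMSO without enzyme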
Diaphorase 30uM: inhibits diaphorase or oxidizes, flagging false PfG6PD hits; inhibition, % at 20 µM; shares compounds with PfGluPho inh; Diaphorase/resazurin coupled assay, resorufin fluorescence, 30 uM NADPH; AID 504863; 29% of 820 active;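 active means inhibition averaging 50% or more, tested at 20 µM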;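 further: 0% = DMSO with enzyme and 100% = DMSO wells lacking diaphorase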
* hit, by the source's call; . = no result given.

SMILES	PfGluPho inh	Tb hexokinase	HKDC1 inh	EP2 mod	EP2 antag	PHOSPHO1 inh	PfGluPho conf	others
COC(=O)CCCC1=CC2=CC(=O)C(C)(OC(=O)c3cccs3)C(=O)C2=CN1CCCOC(C)C (stereo not given)	62*	-43	22	-8	19	0	20
O=C(CSc1nnc(-c2cccnc2)n1Cc1ccco1)N(C1CCCCC1)C1CCCCC1	.	.	.	36	10	.	.
CCCn1c(=O)/c(=C2/C=Cc3ccccc3N2CC)s/c1=C1/SC(=S)N(N)C1=O	.	.	.	-15	8	.	.
CC(=O)N1CCN(c2ccc(NC(=O)COc3cccc4ccccc34)cc2)CC1	.	.	.	-6	9	.	.
CC(=O)c1ccc(NC(=O)C(C)Sc2nc3ccc(C)cc3cc2C)cc1 (stereo not given)	.	.	.	13	12	.	.
O=c1c2cn[nH]c2[nH]c(=S)n1-c1ccccc1	59*	0	-2	26	9	1	0
COc1cc(S(=O)(=O)N(Cc2ccc(C)cc2)Cc2ccco2)ccc1-n1cnnn1	7	-7	10	26	2	2	.
C=CCn1c2ccccc2c(=O)c2cc(C#Cc3ccccn3)ccc21	80*	.	-2	.	.	.	36
CC(C)C(=O)N1CCN(c2ccc([N+](=O)[O-])c(NC(C)c3ccccc3)c2)CC1 (stereo not given)	81*	-7	-4	42	11	-12	36
COc1ccc(-c2cc3ccc(F)cc3cn2)cc1	69*	.	-1	.	.	.	22
COc1ccc(NC(=O)c2ccc(-c3ccccc3Cl)o2)cc1	65*	-2	5	-15	2	-21	13
CCC(CC)c1nnc(NC(=O)Cc2ccc(Cl)cc2)s1	.	.	.	-84	16	.	.
O=C(NCCNC(=O)c1ccco1)c1ccc(Cl)cc1	.	.	.	2	27	.	.
CCn1c(=O)c2ccccc2n(Cc2cccc([N+](=O)[O-])c2)c1=O	-6	.	2	.	.	18	.
O=C(O)c1ccc2c(=O)n(-c3ccc(F)cc3)c(=S)[nH]c2c1	-13	-13	-9	6	2	33	.
COc1ccc(NC(=O)N(Cc2ccc3c(c2)OCO3)Cc2cc3ccc(OC)cc3[nH]c2=O)cc1	.	.	.	-1	17	.	.
COc1cc(/C=C2/C(=O)NN(c3ccc(C)c(Cl)c3)C2=O)cc([N+](=O)[O-])c1O	-7	.	29	.	.	28	.
COc1cc(OC)c(NC(=O)CSc2nnc(-c3cccnc3)o2)cc1Cl	.	.	.	-7	9	.	.
Cc1ccc(-n2c(Cc3cccn3C)nnc2SCC(N)=O)cc1	-11	1	10	-18	4	21	.
COc1ccc(C(O)CN2CCC3(CC2)CC(O)c2cc(C)c(C)cc2O3)cc1 (stereo not given)	.	.	.	-52	10	.	.
CCn1c2cc(C)sc2c2cnn(CC(=O)NC3CCCC3)c(=O)c21	.	.	.	-62	.	.	.
CCOC(=O)c1ccc(N=c2ssnc2Cl)cc1	88*	6	-8	-48	8	77*	30
COc1ccc(N/C=C2\CCc3ccccc3C2=O)cc1	91*	2	33	23	7	10	46
Cc1ccc(C(=O)Nc2sc(C)c(C)c2C(=O)c2ccccc2)cc1	82*	8	-14	29	7	-19	24
COc1ccc(NCc2cc3ccccc3[nH]c2=O)cc1	25	-11	4	-17	22	25	.
SMILES	PfGluPho inh	Tb hexokinase	HKDC1 inh	EP2 mod	EP2 antag	PHOSPHO1 inh	PfGluPho conf	others
CC(C)c1nc2oc3c(=O)[nH]cnc3c2c2c1CCC2	9	1	22	17	5	3	.
CC1=C(c2ccccc2)[N+](=O)C2(CCCC2)N1[O-]	-2	-10	-2	1	6	5	.
Oc1ccc(C=NNc2ccccn2)c(O)c1	61*	.	14	.	.	.	45
CCc1nc(SCC(=O)NC(C)(C)C)c2c(C)c(C)sc2n1	.	.	.	-46	7	.	.
O=C(Cn1c(-c2cccs2)cc2cccnc21)NCC1CC1	.	.	.	-21	6	.	.
C1CCC(N2CCN(C3CCCC3)CC2)CC1	.	.	.	-6	11	.	.
O=C(NCCn1cc(SCc2ccc(F)cc2)c2ccccc21)c1c(F)cccc1F	86*	-5	0	-4	13	9	-11
Cc1ccc(-c2nn(-c3ccccc3)cc2/C=N/NC(=O)c2ccncc2)o1	60*	-18	-9	-25	16	-29	-27
Cc1nc2c(nc1C)C(=O)c1ccccc1C2=O	-116	.	6	.	.	.	.
Cc1ccc(S(=O)(=O)Nc2ccccc2N=Cc2ccc([N+](=O)[O-])cc2[N+](=O)[O-])cc1	84*	.	12	.	.	.	-3
COc1ccc(/C(O)=C2/C(=O)C(=O)N(CCN(C)C)C2c2cccnc2)cc1C (stereo not given)	-8	-25	-2	35	12	0	.
COc1ccc(N2C3=C(CC4=C2CC(C)(C)CC4=O)C(=O)CC(C)(C)C3)cc1	11	1	11	-10	22	-15	.
CNC(=O)c1c(NC(=O)CS(=O)(=O)c2ccc(Cl)cc2)sc(C)c1C	-1	.	6	.	.	.	.
CC(=O)Nc1sc(NC(=O)c2ccco2)nc1-c1cccs1	-10	.	4	-18	8	43	.
c1ccc(-c2nc(CSc3nnnn3-c3ccccc3)cs2)cc1	1	13	7	-6	6	14	.
Cc1cc(C(=O)CSc2nnc(-c3ccccc3)o2)c(C)n1CC1COc2ccccc2O1 (stereo not given)	-8	-6	1	27	2	-35	.
Nc1nc(N2CCCCC2)nc2ccccc12	-14	-1	-8	36	.	20	.
O=C(Nc1ccc2c(c1)CCC2)c1cc2ccccc2o1	88*	-2	5	-6	.	-6	5
C#CCOCCOCCOCCNc1nc(N2CCN(C(=O)CCCCCCCCCCNC(=O)[C@H](CCCCN)n3cc(CCO)nn3)CC2)nc(N2CCN(C(=O)CCCCCCCCCCNC(=O)[C@@H]([C@H](C)O)n3cc(C)nn3)CC2)n1	66*	.	0	.	.	.	29
O=C1CSC(=Nc2ccccc2)N1Cc1ccccc1	5	0	0	51	7	-8	.
CCOc1ccc2nc(N3CCCN(C(=O)c4ccc(Cl)cc4)CC3)c(C#N)cc2c1	.	.	.	-29	1	.	.
CC(=O)Nc1ccc2c(c1)Cc1cc(N3C(=O)C=CC3=O)ccc1-2	111*	.	-5	.	.	.	100*	Diaph ctr 10uM=-14;Diaphorase 30uM=-15
COc1ccc(C[C@H](C)NC[C@@H](O)c2ccc(O)c(NC=O)c2)cc1	1	.	-1	.	11	.	.
COc1cccc(/C=N/NC(=O)CCCc2ccc(OC)c(C)c2)c1	77*	-1	3	-6	11	3	23
O=c1[nH]c2ccc(NS(=O)(=O)c3ccc(F)c(Cl)c3)cc2[nH]1	63*	.	3	.	.	15	16

Bioassay records from PubChem BioAssay.
